m-calpain inh – blocks pig calpain II enzyme activity; purified calpain II, fluorogenic peptide substrate, 30 min; inhibition, % at 16 µM; 0.37% of 220,000 active; AID 1236;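 active = inhibition above about 50%, limit read from the data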
Furin inhibitor – inhibitors of human furin. inhibition, % at 20 µM or 30 µM. 0.061% of 220,000 active. P09958. purified furin, fluorogenic substrate cleavage; in the data active = inhibition above about 25%
Target sequence (P09958 108-714 limits assumed): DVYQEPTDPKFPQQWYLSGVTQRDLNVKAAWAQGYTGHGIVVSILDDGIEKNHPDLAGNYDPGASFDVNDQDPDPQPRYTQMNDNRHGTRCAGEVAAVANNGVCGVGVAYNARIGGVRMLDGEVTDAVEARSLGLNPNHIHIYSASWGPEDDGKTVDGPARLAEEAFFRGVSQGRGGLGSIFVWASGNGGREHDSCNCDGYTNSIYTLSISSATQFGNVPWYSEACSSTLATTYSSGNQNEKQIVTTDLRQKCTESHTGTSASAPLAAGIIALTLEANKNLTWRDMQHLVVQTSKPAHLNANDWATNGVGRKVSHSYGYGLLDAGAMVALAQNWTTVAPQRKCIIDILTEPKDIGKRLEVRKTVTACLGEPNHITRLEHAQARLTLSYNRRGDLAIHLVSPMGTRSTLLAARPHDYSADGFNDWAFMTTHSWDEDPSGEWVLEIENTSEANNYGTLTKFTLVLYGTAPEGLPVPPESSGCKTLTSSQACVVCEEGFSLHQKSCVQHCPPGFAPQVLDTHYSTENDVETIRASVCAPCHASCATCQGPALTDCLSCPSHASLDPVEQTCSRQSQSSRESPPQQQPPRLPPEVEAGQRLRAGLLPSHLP
RBBP9 inh – human RBBP9 hydrolase inhibition; recombinant RBBP9, FP-Rh probe fluorescence polarization; 0.2% of 220,000 active; inhibition, % at 7.94 µM; O75884; AID 1515;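 active = inhibition above the campaign mean of all tested compounds plus 3 SD, cut at about 14% in these data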;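 also: plate controls were DMSO wells with RBBP9 for no effect and wells lacking RBBP9 protein for full effect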
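System: RBBP9 protein | Quantity: 2.5 µM RBBP9 dispensing solution, before mixing | Reagent: FP-Rh probe, 375 nM dispensing solution | Timing: Enzyme-compound preincubation 30 min, then probe labeling 45 min, 25 °C | Measured by: Fluorescence polarization | Read-out: % inhibition | Replication: One well per compound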
NCF1 inh – blocks human p47phox regulatory protein of NADPH oxidases | 0.53% of 220,000 active | inhibition, % at 24.7 µM | p47phox/p22phox peptide binding, fluorescence polarization, 2 h;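 active = inhibition above about 30%, limit read from the data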;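 also: 0% = p47phox with labelled peptide and 100% = labelled peptide alone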
An asterisk follows results filed as active; i = inactive; . = no result given; + = active, no number. A selection: hits, their analogues and other compounds. The true share with any hit is near 1.1%.

SMILES	m-calpain inh	Furin inhibitor	RBBP9 inh	NCF1 inh
N#Cc1ccc(C(=O)CSc2n[nH]c(=O)n2-c2cccnc2)cc1	8	-9	2	5
CCC1=NN2C(=N)/C(=C\c3cccn3-c3ccc(Br)cc3)C(=O)N=C2S1	0	-6	-3	43*
O=C(O/N=C/c1ccc2c(c1)OCO2)c1ccc([N+](=O)[O-])cc1	70*	-28	-9	0
CCN(CC)S(=O)(=O)c1ccc(C2=NOC3(C2)N(C)c2ccccc2C3(C)C)cc1 (stereo not drawn)	-25	-14	-2	-15
Cc1ccc(F)c(C2C3C=CCC(c4cccc(-c5ccc(N(C)C)cc5)c4)C3C(=O)N2Cc2ccccc2)c1 (stereo not drawn)	-95	-28	.	-17
Cn1c(=O)c2cc(S(=O)(=O)Nc3ccc4c(c3)OCO4)ccc2n(C)c1=O	18	-18	4	65*
O=C(CCNc1ccc(F)cc1)c1cc2ccccc2o1	-8	-20	-6	62*
O=[N+]([O-])c1cc(Oc2cccnc2)cc([N+](=O)[O-])c1	-4	-3	3	-1
COC(=O)c1cccc(NC(=O)c2cccc(OC)c2)c1	53*	4	4	15
Oc1ccccc1N1CCN(C(=S)NCCc2ccccc2)CC1	-8	-24	-3	47*
COc1cc2oc(-c3ccc(O)cc3)cc(=O)c2c(OC)c1O	15	-11	1	7
CCCCC(=O)Nc1ccc(C(=O)c2ccccc2)cc1	53*	-6	-8	4
CCCCc1ccc(-c2nc(-c3ccncc3)no2)cc1	4	-18	10	62*
COc1ccc(CC/C(C)=N\NC(N)=O)cc1	-13	-32	-4	-9
Cc1nn(-c2ccccc2)c(C)c1/C=C1\C(=O)N(C)C(=S)N1C	22	-13	-7	-3
COc1ccc(C(C(=O)NCCC(C)C)N(CCN2CCOCC2)C(=O)Cn2nnc3ccccc32)c(OC)c1 (stereo not drawn)	-22	-16	-7	5
Cc1ccc(/C=C(\C#N)C(=O)N2CCCC2)c(C)c1	-262	-24	-2	4
Cn1c(N)c(C(=O)COC(=O)CCC2CCCC2)c(=O)n(C)c1=O	80*	-12	-4	-10
COc1ccc(Br)cc1C(=O)Nc1cccc(-c2nnc(-c3ccco3)o2)c1	.	-16	-6	.
CCCCOc1ccc(C(=O)NCc2ccccn2)cc1	-27	-18	-3	38*
COc1ccc2cc(C(=O)N3CCCCCC3)sc(=O)c2c1OC	60*	-12	-7	-8
COc1cc(-c2nc3cccc(C)n3c2NCC2CCCO2)ccc1O (stereo not drawn)	i	-42	-4	-2
COc1cccc(-n2nnc3c(=O)n(Cc4ccc(Cl)cc4)cnc32)c1	-8	-20	-6	-5
CCOC(=O)c1c(/N=C/C2C(=O)CCCC2=O)sc(C)c1C	16	19	-1	-9
C=CCNC(=O)c1ccc(Cn2cc(C(F)(F)F)ccc2=O)cc1	-14	-24	3	-1
SMILES	m-calpain inh	Furin inhibitor	RBBP9 inh	NCF1 inh
O=C1C2CCCN2C(=O)N1CCCCN1CCN(c2cccc(Cl)c2)CC1 (stereo not drawn)	16	-8	-1	7
Cc1ccc(NC(=O)c2cc(N3C(=O)C4CCCCC4C3=O)ccc2N2CCOCC2)cc1 (stereo not drawn)	68*	-8	-6	2
CC(C)C(=O)Nc1ccc2c(c1)C(=O)NC2=O	i	-22	-4	-1
O=C1c2ccccc2C(=O)N1CCCCSc1nnc2ccccn12	-37	-24	1	133*
Cc1cc(C)cc(Oc2ccccc2CO)c1	14	-11	-6	33*
Cc1nc(C)c(C(=O)NNS(=O)(=O)c2ccc3ccccc3c2)s1	2	-16	2	-15
O=C(CSc1cccc[n+]1[O-])Nc1ccc([N+](=O)[O-])cc1Cl	23	-15	1	-4
COc1ccc(/C=C/C(=O)NC(=S)Nc2cc3oc4ccccc4c3cc2OC)cc1	62*	10	-11	20
CC(C)CNS(=O)(=O)c1ccc(OCC(=O)NCC2CCCO2)c(Cl)c1 (stereo not drawn)	5	-10	-5	-5
O=c1[nH][nH]c(=S)n1C1CCCCC1	0	-22	-6	24
Cc1ccc(C(=O)O/N=C/c2ccc3c(c2)OCO3)cc1	14	11	-7	-8
O=c1cnnc(N/N=C/c2c[nH]c3ccccc23)[nH]1	-13	-15	4	99*
COc1ccc(C2=Nn3c(nnc3-c3ccco3)SC2)cc1	51*	-20	0	-7
Oc1oc(-c2cccc3ccccc23)nc1C=NCc1ccccc1	-9	-7	-12	-10
CCOc1ccccc1C(=O)NCc1ccc2c(c1)OCO2	-16	-35	-4	12
COC(=O)c1cc2ccc(OC)c(OC)c2c(=O)s1	-9	-2	-1	-7
Cc1cc(C(=O)N/N=C/c2cc(N=Nc3ccccc3)ccc2O)n[nH]1	-8	-3	1	35*
O=C(NCCc1ccc(F)cc1)C1CCCCC1	-7	-33	-8	1
COc1ccc(NC(=S)N(CCCN2CCOCC2)Cc2cn(C)c3ccccc23)cc1	54*	-33	-3	-2
CCCCOC(=O)c1ccc(N=Nc2c(C)c(C#N)c(O)[nH]c2=O)cc1	8	-15	1	-7
C/C(=N\O)C(C)(C)Nc1cccc(Br)c1	-4	-25	-6	-8
CCc1cccc(CC)c1NC(=O)c1cc(CN2C(=O)c3ccccc3C2=O)ccc1OC	50*	-3	-19	-16
CN(c1ccccc1)S(=O)(=O)c1ccc(C(=O)OCC(=O)NCc2cccs2)cc1	-11	-24	6	4
COc1cc(C(=O)OCC(=O)NCCN2C(=O)CSC2=O)ccc1OCc1c(C)noc1C	14	-20	8	.
CSc1cccc(NC(=S)N(CCCN2CCCC2)Cc2cccn2Cc2ccc(Cl)cc2)c1	-48	-8	2	32*
SMILES	m-calpain inh	Furin inhibitor	RBBP9 inh	NCF1 inh
c1ccc(-c2cc(-c3nnc4n3N=C(c3ccc5ccccc5c3)CS4)[nH]n2)cc1	-73	-10	-18	45*
COC(=O)C(CC(=O)c1ccc(Cl)cc1)c1ccc(C(C)C)cc1 (stereo not drawn)	7	-30	-8	32*
Cc1nnc(SCC(=O)c2ccc(Cl)cc2)n(N)c1=O	4	-1	18*	-5
Cc1ccc(CSc2nnc(-c3ccncc3)o2)c(C)c1	-5	-28	-5	-12
Cc1noc(C)c1COC(=O)CNC(=O)c1cccc(F)c1	59*	-31	-7	-5
CCc1ccc(CN(C)C(=O)CCc2nnc(CCc3ccccc3OC)o2)nc1	6	-11	-3	-5
NC1=NC[C@@H](Cc2ccc(O)cc2)N1CCc1cccc2ccccc12	8	-25	.	7
Cc1ccc(CNC(=O)c2ccc(CN3CCOCC3)cc2)cc1	10	-21	2	37*

Source: PubChem (several laboratories)
